For series [1], the target named is recombinant CTSL1 (Fasciola hepatica, UniProt Q7JNQ9). Nature of the series: Cathepsin L1. The series is classed as biochemical.
In series [2] the target is T1, purified recombinant PfM18AAP (Plasmodium falciparum, UniProt Q8I2J3).
T1 sequence (Q8I2J3 1-570): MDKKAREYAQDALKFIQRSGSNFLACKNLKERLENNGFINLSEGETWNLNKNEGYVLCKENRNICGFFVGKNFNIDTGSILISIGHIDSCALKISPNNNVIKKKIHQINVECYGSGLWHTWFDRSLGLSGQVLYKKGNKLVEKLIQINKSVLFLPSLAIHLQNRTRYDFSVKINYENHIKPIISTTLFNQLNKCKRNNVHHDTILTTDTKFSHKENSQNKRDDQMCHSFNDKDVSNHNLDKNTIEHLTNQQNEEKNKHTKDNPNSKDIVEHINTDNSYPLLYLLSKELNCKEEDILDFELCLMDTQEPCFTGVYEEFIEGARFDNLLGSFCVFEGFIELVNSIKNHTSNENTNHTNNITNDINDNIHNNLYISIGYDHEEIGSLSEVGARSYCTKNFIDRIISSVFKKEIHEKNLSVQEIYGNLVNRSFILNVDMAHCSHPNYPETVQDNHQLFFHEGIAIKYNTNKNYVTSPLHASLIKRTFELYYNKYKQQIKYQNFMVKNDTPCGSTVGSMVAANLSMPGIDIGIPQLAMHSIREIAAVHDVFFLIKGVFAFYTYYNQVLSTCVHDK
The experiment in a line: Ki determination and mode of inhibition. The series is classed as biochemical. To be noted: for mode of inhibition of PfM18AAP: comparison of fits, Lineweaver-Burk plots.

Series [3] concerns bacterial viability. The settings on record: previous primary screens, where tested; ref PubChem AIDs 449731, 651606; cited from earlier work.
For series [4], the target named is PfM18AAP extracts (soluble freeze-thaw extracts of parasites) (Plasmodium falciparum, UniProt Q8I2J3). Nature of the series: Malaria cell lysate assay. The series is classed as biochemical. The settings on record: at ≤5μM. In a few lines:
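Human erythrocytes infected in vitro were washed in PBS and parasites released with saponin. Three freeze-thaw cycles followed and supernatant extracts were kept. Extracts were incubated with test compound plus CoCl2 and aminoacyl-NHMec substrate (given as both H-Glu- and H-Asp-NHMec). Decreased fluorescence from substrate cleavage was taken as inhibition. Vehicle and background controls were included.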

For series [5] the following is noted: previous primary screens at SRIMSC; ref PubChem AIDs 1859, 1931, 651959; cited from earlier work.
Series [6] has as its system mammalian cytotoxicity. To be noted: previous primary screens, where tested; ref PubChem AIDs 1486, 1825; cited from earlier work.
For series [7], the system named is serotonin receptor. To be noted: previous primary screens; ref PubChem AIDs 612 and 504916; cited from earlier work.
Series [8] has as its system P. falciparum infected red blood cells. The experiment in a line: Parasite growth assay. The series is classed as cell-based, Plasmodium falciparum. The settings on record: 10 μM test concentration. The procedure, abridged:
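Asexual erythrocytic-stage P. falciparum in infected RBCs was incubated with test compound at 10 µM in hypoxanthine-free medium, then 3H-hypoxanthine was added. 3H incorporation was measured after 48 h; reduced incorporation was scored as inhibition. Each plate held vehicle and uninfected-RBC background controls (DMSO ≤1%).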

Series [9] concerns PfM18AAP. To be noted: cited from earlier work.

Like-named read-outs stand apart in the source and are kept apart here.

With `CN1CCc2cccc3c2[C@@H]1Cc1ccc(O)c(O)c1-3.Cl.O` [CID 6852389, (S)-(+)-Apomorphine hydrochloride hydrate], in series [1] (read-out: IC50 in CTSL1 titration experiments, 10 point titration, triplicate), the IC50 was > 59.6 µM. In series [2], the “mode of inhibition of PfM18AAP” value is “non-competitive”. The Ki (usually a measure of affinity in units of concentration, obtained from inhibition or displacement) in series [2] (read-out: Ki (non-linear regression), powder samples, substrate Glu-NHMec) is 3.39 ± 0.36 µM. Also, the “activity in bacterial viability screens” value in series [3] is “inactive”. Moreover, the “efficacy in P. falciparum lysate assay” value in [4] is 84%. In addition, in series [5], the “activity in similarly formatted enzymatic inhibition assays” value is on record as “devoid of activity”. Also, the “activity in mammalian cytotoxicity screens” value in series [6] was “inactive”. Also, the “activity in cell-based screens at SRIMSC (serotonin receptor screens)” value in series [7] is “inactive in all cell-based screens tested at the SRIMSC, except for two serotonin receptor screens”. In series [8], the “inhibition in 3H hypoxanthine incorporation assay” value is given as 87%.

Regarding `Oc1ccc(CCNc2c3ccccc3nc3ccccc23)cc1O` [CID 23724194, 4-[2-(acridin-9-ylamino)ethyl]benzene-1,2-diol], the IC50 in [1] was > 59.6 µM. In addition, in series [2], the Ki was found to be 1.35 ± 0.15 µM and the “mode of inhibition of PfM18AAP” value is reported as “non-competitive”. Besides, the “activity in bacterial viability screens” value in [3] was “inactive”. In series [5], the “activity in similarly formatted enzymatic inhibition assays” value is “devoid of activity”. The “activity in mammalian cytotoxicity screens” value in [6] is “inactive”. Also, in [7], the “activity in cell-based screens at SRIMSC (serotonin receptor screens)” value is “inactive in all cell-based screens tested at the SRIMSC, except for two serotonin receptor screens”.

For the compound `C[C@H](NC(=O)[C@H](Cc1ccccc1)NC(=O)OCc1ccccc1)C(=O)C=[N+]=[N-]` [Z-Phe-Ala diazomethylketone, Z-Phe-Ala-diazomethylketone, reference compound], in series [1] (read-out: IC50 of positive control in CTSL1 HTS assay, average, N=22 plates), the IC50 was 0.0155 µM.

As to `[Cl-].[Cl-].[Zn+2]` [Zn(II), ZnCl2, reference compound], the “concentration at which PfM18AAP is inhibited” value in [9] is reported as > 1 mM.

Regarding `[Cl-].[Cl-].[Co+2]` [cobalt], in series [9], the “effect of metal ion on PfM18AAP activity” value is recorded as “enhanced”.

On to `[Mn+2]` [manganese], for which the “effect of metal ion on PfM18AAP activity” value in series [9] was “enhanced”.

These data come from paper PMC4641816 (Journal of biomolecular screening, 2014).
